For one data set, the target named is Cytochrome P450 2C9 (Homo sapiens, UniProt P11712). As to the kind of experiment: Inhibition of human CYP2C9. Format: ADME. In outline:
(§1)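 Human liver microsomes; inhibition of probe-substrate metabolism measured with diclofenac (CYP2C9), […] (CYP2D6) and testosterone (CYP3A4).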

The target in another data set is Cytochrome P450 3A4 (Homo sapiens, UniProt P08684). As to the kind of experiment: Inhibition of human CYP3A4. Format: ADME. A digest of the protocol:
as §1

Another data set addresses Cytochrome P450 2D6 (Homo sapiens, UniProt P10635). In words: Inhibition of human CYP2D6. It counts as ADME. In outline:
as §1

Data set [1] concerns Canis familiaris. In words: Increase in QT prolongation in anesthetized dog up to 22 uM plasma level. Format: functional, organism-based. The settings on record: Canis lupus familiaris.
Data set [2] has as its target Voltage-gated inwardly rectifying potassium channel KCNH2 (Homo sapiens, UniProt Q12809). As to the kind of experiment: Displacement of [35S][…] from human ERG expressed in HEK293 cells. Format: cell-based. The settings on record: read-out: Inflection point. On the technique in general: In a radioligand displacement assay an active substance lowers the binding of a labelled ligand.

Data set [3] in a line: Half life in Beagle dog at 0.25 mg/kg, iv and 1 mg/kg, po. It counts as ADME, organism-based, Canis lupus familiaris. The note with it: in vivo. In outline:
(§2)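 Fasted beagle dogs, two per compound; iv 0.25 mg/kg as a DMSO solution, po 1 mpk as a solution in HCl-acidified methocel or 0.05 M citric acid (aq). Half-life, plasma clearance and steady-state volume of distribution taken from the iv leg; values are the average of the two dogs.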

The nature of data set [4]: Clearance in Beagle dog at 0.25 mg/kg, iv and 1 mg/kg, po. It counts as ADME, organism-based, Canis lupus familiaris. The note with it: in vivo. In outline:
as §2

The nature of data set [5]: Volume of distribution in Beagle dog at 0.25 mg/kg, iv and 1 mg/kg, po. It counts as ADME, organism-based, Canis lupus familiaris. The settings on record: in vivo, read-out: Vdss. In outline: as §2
The subject of the next data set is Rattus norvegicus. As to the kind of experiment: Metabolic stability measured as N-Glucuronidation of the parent compound in iv dosed rat. Format: ADME, organism-based. The settings on record: in vivo.
The test system of another data set is Rhesus monkey. In words: Metabolic stability measured as N-Glucuronidation of the parent compound in iv dosed rhesus monkey. It counts as ADME, organism-based, Macaca mulatta. The note with it: in vivo.
The target of data set [6] is T1, Vascular endothelial growth factor receptor 2 (Homo sapiens, UniProt P35968). As to the kind of experiment: Inhibition of VEGF-induced KDR autophosphorylation expressed in HEK293 cells. Format: functional, cell-based.
The target of data set [7] is T1, Vascular endothelial growth factor receptor 2. In words: Inhibition of KDR.
Data set [8] can be described thus: Lipophilicity, log P of the compound. Format: physicochemical. The note with it: octanol/water.
For the next data set, the species on record is Homo sapiens. In words: Protein binding in human plasma. The note with it: read-out: PPB (converted).
A short description of data set [9]: Metabolic stability in rat liver microsome. The settings on record: liver microsomes. It counts as ADME.
In data set [10] the test system is Canis familiaris. As to the kind of experiment: Increase in QT prolongation in anesthetized dog up to 60 uM plasma level. The settings on record: Canis lupus familiaris.
Data set [11] can be described thus: Clearance in Beagle dog at 1 mg/kg, iv and 1 mg/kg, po. It counts as ADME, organism-based, Canis lupus familiaris. The note with it: in vivo. In outline: (§3)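 Fasted beagle dogs, two per compound; iv 1 mg/kg as a DMSO solution; po 1 mg/kg as a solution in 0.05 M citric acid (aq) or HCl-acidified methocel. Plasma half-life, clearance, Vdss and oral bioavailability F taken as the average of the two dogs.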

Data set [12] is described as follows: Half life in Beagle dog at 1 mg/kg, iv and 1 mg/kg, po. It counts as ADME, organism-based, Canis lupus familiaris. The settings on record: in vivo. In outline: as §3
Data set [13] in a line: Volume of distribution in Beagle dog at 1 mg/kg, iv and 1 mg/kg, po. It counts as ADME, organism-based, Canis lupus familiaris. The settings on record: in vivo, read-out: Vdss. A digest of the protocol:
as §3

Data set [14] in a line: Bioavailability in Beagle dog at 1 mg/kg, iv and 1 mg/kg, po. The settings on record: in vivo. It counts as ADME, organism-based, Canis lupus familiaris. In outline:
as §3

Data set [15] is described as follows: Clearance in Sprague-Dawley rat at 2 mg/kg, iv and 10 mg/kg, po. The note with it: in vivo. Format: ADME, organism-based. A digest of the protocol:
(§4)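 Fasted male Sprague-Dawley rats, three per group: 2 mg/kg bolus iv as a DMSO solution and 10 mg/kg by oral gavage as a solution in 0.05 M citric acid. Clearance, Vdss and F given as mean with standard deviation.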

The nature of data set [16]: Clearance in rhesus monkey at 1 mg/kg, iv and 1 mg/kg, po. It counts as ADME, organism-based, Macaca mulatta. The note with it: in vivo. A digest of the protocol:
(§5)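 Fasted rhesus monkeys, two, crossover design: 1 mg/kg po as a solution in 0.05 M citric acid, and on a separate occasion 1 mg/kg iv as a DMSO solution. Half-life, clearance, Vdss and F reported as the two-animal average.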

Data set [17] addresses Vascular endothelial growth factor receptor 2 (Mus musculus, UniProt P35918). In words: Inhibition of VEGF-induced mouse lung KDR phosphorylation. A digest of the protocol: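 Tyrosine phosphorylation of lung KDR compared between treated and untreated lungs as a function of dose and time after dosing. In vivo IC50 expressed as plasma concentration.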
Data set [18] in a line: Bioavailability in rhesus monkey at 1 mg/kg, iv and 1 mg/kg, po. Format: ADME, organism-based, Macaca mulatta. The settings on record: in vivo. In outline:
as §5

The nature of data set [19]: Volume of distribution in Sprague-Dawley rat at 2 mg/kg, iv and 10 mg/kg, po. Format: ADME, organism-based. The settings on record: in vivo, read-out: Vdss. A digest of the protocol:
as §4

Data set [20] can be described thus: Volume of distribution in rhesus monkey at 1 mg/kg, iv and 1 mg/kg, po. The note with it: in vivo, read-out: Vdss. It counts as ADME, organism-based, Macaca mulatta. In outline:
as §5

The subject of data set [21] is Canis familiaris. In words: Increase in QT prolongation in anesthetized dog at 0.59 uM plasma level. Format: functional, Canis lupus familiaris.

The structures appear in SMILES notation. Calls of active or inactive are those of the source. A value given as a limit tells only on which side of the number the result lay.

The values that follow come from ChEMBL document CHEMBL1149259, “Potent N-(1,3-thiazol-2-yl)pyridin-2-amine vascular endothelial growth factor receptor tyrosine kinase inhibitors with excellent pharmacokinetics and low affinity for the hERG ion channel” (J Med Chem, 2004).

Broadly, the half-life is the time needed for the level to fall by half in the phase considered. The logP is a log measure of how a compound divides between an organic and an aqueous phase. For orientation: bioavailability means the share of a dose that reaches the circulation, judged against a reference dose that is usually intravenous.

Chain of Voltage-gated inwardly rectifying potassium channel KCNH2 (Q12809 whole entry): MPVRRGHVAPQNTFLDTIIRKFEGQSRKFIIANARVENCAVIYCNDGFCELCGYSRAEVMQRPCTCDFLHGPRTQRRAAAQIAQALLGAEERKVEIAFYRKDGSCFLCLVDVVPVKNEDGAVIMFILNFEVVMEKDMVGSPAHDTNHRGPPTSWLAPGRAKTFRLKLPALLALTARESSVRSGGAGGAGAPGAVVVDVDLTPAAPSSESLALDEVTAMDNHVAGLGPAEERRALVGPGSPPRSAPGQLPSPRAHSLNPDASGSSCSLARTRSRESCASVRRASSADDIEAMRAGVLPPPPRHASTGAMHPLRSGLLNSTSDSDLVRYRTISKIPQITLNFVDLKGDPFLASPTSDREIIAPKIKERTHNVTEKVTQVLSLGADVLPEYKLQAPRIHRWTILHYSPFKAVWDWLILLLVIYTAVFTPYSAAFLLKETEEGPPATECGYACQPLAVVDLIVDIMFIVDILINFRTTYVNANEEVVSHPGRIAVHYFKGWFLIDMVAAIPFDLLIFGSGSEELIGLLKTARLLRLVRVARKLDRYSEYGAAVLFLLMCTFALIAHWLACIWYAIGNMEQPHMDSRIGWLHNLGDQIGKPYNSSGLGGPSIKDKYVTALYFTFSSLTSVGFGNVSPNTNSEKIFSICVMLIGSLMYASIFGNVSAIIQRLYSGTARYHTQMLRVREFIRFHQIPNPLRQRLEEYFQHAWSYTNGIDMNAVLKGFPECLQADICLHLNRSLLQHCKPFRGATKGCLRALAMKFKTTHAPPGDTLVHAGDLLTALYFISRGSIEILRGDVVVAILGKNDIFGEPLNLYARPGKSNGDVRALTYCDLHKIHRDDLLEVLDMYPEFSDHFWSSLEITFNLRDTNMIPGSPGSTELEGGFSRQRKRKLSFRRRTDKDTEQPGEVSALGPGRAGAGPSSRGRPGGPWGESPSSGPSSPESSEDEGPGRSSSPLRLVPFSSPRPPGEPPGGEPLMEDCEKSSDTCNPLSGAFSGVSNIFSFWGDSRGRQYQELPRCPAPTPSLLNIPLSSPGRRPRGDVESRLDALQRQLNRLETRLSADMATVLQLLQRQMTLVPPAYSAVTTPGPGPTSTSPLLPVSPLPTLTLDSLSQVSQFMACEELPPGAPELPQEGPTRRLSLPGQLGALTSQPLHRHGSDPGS
T1 sequence (P35968 whole entry): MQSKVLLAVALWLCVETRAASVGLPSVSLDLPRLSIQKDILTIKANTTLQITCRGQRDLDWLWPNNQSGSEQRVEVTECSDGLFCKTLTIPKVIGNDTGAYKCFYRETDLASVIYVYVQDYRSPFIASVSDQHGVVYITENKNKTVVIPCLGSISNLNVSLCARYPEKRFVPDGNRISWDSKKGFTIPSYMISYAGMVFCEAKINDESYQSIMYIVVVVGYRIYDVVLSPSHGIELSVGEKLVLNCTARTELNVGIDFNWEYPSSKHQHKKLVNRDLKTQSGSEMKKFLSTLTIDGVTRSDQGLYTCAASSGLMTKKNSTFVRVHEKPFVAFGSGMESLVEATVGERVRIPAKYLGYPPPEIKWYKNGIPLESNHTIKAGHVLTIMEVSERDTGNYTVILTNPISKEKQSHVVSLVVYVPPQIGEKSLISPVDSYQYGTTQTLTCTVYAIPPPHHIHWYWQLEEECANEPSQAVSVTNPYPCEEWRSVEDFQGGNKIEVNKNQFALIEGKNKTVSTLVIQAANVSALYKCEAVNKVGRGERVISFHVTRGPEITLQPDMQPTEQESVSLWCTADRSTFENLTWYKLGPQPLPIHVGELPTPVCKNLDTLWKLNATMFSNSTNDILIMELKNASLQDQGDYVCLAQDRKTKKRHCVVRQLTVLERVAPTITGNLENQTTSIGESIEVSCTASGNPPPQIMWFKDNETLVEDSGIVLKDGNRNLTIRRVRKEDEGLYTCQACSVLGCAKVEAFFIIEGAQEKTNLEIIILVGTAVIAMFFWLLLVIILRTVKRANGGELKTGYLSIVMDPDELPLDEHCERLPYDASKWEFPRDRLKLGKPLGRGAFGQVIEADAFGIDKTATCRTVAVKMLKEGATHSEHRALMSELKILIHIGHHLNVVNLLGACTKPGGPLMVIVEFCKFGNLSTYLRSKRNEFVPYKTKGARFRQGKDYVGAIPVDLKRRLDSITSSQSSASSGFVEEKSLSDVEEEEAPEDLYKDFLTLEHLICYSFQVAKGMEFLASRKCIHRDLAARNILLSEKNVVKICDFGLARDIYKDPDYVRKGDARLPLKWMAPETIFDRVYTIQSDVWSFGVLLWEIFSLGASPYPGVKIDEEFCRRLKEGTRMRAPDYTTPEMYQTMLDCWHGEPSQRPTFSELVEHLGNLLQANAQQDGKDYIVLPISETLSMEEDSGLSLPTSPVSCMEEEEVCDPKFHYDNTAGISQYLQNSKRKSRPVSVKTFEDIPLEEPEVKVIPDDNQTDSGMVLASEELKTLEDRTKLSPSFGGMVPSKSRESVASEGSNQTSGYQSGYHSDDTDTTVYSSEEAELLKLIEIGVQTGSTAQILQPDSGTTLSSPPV
Chain of Cytochrome P450 3A4 (P08684 whole entry): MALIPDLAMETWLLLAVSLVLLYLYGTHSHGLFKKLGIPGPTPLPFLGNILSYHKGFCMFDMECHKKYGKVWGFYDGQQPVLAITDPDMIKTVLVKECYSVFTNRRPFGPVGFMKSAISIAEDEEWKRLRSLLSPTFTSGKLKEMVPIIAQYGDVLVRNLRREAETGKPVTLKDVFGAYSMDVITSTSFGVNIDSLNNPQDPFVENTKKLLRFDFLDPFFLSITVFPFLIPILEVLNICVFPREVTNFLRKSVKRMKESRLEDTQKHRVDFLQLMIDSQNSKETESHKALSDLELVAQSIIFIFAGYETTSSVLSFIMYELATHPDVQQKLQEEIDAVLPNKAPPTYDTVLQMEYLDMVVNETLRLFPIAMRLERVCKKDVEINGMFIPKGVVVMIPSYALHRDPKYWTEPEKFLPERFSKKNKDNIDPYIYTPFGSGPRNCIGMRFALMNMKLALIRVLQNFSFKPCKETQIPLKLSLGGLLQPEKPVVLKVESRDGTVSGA
Chain of Cytochrome P450 2C9 (P11712 whole entry): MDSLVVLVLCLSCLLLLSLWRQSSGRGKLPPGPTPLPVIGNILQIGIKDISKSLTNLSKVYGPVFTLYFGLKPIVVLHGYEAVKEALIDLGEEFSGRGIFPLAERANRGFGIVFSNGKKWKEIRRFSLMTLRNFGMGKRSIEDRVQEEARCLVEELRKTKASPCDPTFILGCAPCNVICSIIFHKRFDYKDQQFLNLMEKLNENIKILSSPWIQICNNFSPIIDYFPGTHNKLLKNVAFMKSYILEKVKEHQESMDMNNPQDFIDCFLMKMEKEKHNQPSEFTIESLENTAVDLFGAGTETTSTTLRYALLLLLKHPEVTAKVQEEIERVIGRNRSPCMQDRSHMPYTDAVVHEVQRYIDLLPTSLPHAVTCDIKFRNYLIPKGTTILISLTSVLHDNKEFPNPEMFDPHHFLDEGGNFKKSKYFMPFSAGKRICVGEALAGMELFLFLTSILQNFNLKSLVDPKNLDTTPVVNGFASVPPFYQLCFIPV
Chain of Cytochrome P450 2D6 (P10635 whole entry): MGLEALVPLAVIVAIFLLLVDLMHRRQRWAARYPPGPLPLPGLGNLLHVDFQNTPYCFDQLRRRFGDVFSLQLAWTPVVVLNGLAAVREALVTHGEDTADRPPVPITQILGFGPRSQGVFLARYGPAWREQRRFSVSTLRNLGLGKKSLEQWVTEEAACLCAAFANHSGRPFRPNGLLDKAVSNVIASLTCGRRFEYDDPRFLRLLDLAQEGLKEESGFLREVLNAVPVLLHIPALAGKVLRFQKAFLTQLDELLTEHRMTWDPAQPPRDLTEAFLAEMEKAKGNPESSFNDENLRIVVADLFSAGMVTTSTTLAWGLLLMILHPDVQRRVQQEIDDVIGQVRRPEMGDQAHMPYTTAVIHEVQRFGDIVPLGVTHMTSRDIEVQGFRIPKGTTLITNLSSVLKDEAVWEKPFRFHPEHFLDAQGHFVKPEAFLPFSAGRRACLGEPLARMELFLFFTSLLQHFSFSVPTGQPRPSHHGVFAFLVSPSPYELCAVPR

For the compound `CNC(=O)N1CCN(Cc2ccnc(Nc3ncc(C#N)s3)c2C)CC1`, the IC50 on Cytochrome P450 2C9, on Cytochrome P450 3A4 and against Cytochrome P450 2D6 was over 100000 nM in each case. Besides, in the data set with Canis familiaris [1], the result was inactive.

Consider `N#Cc1cnc(Nc2cc(CN3CCN(C(N)=O)CC3)ccn2)s1`, for which the IC50 in data set [2] came out at 24700 nM. This compound gave a half-life in data set [3] of 2.9 h. The clearance in data set [4] stood at 2.6 mL/min/kg. Moreover, in data set [5], the Vd was 0.34 L/kg.

`CNC(=O)N1CCN(Cc2ccnc(N(c3ncc([14C]#N)s3)C3O[C@H](C(=O)O)[C@@H](O)[C@H](O)[C@H]3O)c2)CC1` (stereo partly specified): the Stability in the data set on Rattus norvegicus is recorded as 37.6%; in the data set with Rhesus monkey, 63.3%.

For `N#Cc1cnc(Nc2cc(CN3CCOCC3)ccn2)s1`, the half-life in [3] is 2.5 h. Besides, the IC50 was 43 nM in data set [6] and 8 nM in data set [7]. This compound also showed a clearance in [4] of 12.4 mL/min/kg. The Vd in data set [5] stood at 1 L/kg.

For `CN(C)C(=O)N1CCN(Cc2ccnc(Nc3ncc(C#N)s3)c2)CC1`, the IC50 in data set [2] came out at 3510 nM; in data set [6] it was 40 nM; in data set [7], 10 nM. Further, the half-life in data set [3] is 2 h. Besides, the log partition coefficient (logP) in data set [8] was 2.74. Further, the fraction unbound in the data set listed under Homo sapiens is 0.041. The clearance in [4] worked out at 7.4 mL/min/kg. For the same compound, the Vd in data set [5] was found to be 0.88 L/kg.

Take `CS(=O)(=O)N1CCN(Cc2ccnc(Nc3ncc(-c4ccccc4)s3)c2)CC1`: the IC50 in [2] was 130 nM.

As for `CC(=O)N1CCN(Cc2ccnc(Nc3ncc(-c4ccccc4)s3)c2)CC1`, the IC50 was found to be 240 nM in [2], 43 nM in [6] and 8 nM in data set [7].

For `c1ccc(-c2cnc(Nc3cc(CN4CCCC4)ccn3)s2)cc1`, the half-life in data set [9] was determined as 8 min. Moreover, the figures for the IC50 in data set [6] and in [7] were 15 nM and 3 nM, respectively.

In the case of `CC(=O)N1CCN(Cc2ccnc(Nc3ncc(C#N)s3)c2)CC1`, the outcome with Canis familiaris [10] was inactive. The clearance in data set [11] turned out to be 1.2 mL/min/kg. Further, the half-life in [12] was 7.2 h. In addition, in data set [8], the logP worked out at 2.05. Further, the Vd in data set [13] is 0.72 L/kg. Further, the IC50 in data set [6] was determined as 41 nM; in [7], 13 nM. The bioavailability in data set [14] was 87%.

On to `CNC(=O)N1CCN(Cc2ccnc(Nc3ncc(C#N)s3)c2)CC1`, for which the IC50 on Cytochrome P450 2C9 was over 50000 nM; in data set [2], 9280 nM; at Cytochrome P450 3A4 it was over 50000 nM; in [17], 90 nM; against Cytochrome P450 2D6 it was over 50000 nM; in [6] it was 27 nM. Further, the IC50 in [7] came to 12 nM. Further, the clearance was determined as 0.51 mL/min/kg in data set [11], 13.3 mL/min/kg in [15] and 17.2 mL/min/kg in data set [16]. Also, in [8], the log partition coefficient (logP) worked out at 2.06. Further, the Vd in data set [13] is 0.72 L/kg; in [19], 1.5 L/kg; in data set [20], 1.3 L/kg. Besides, the bioavailability in data set [18] amounted to 43%; in data set [14] it was 99%.

In data set [11], `CS(=O)(=O)C1CCN(Cc2ccnc(Nc3ncc(C#N)s3)c2)CC1` returned a clearance of 1.8 mL/min/kg. The compound further yielded a lipophilicity (logP) in data set [8] of 2.06. Also, the Vd in data set [13] turned out to be 0.96 L/kg. Besides, the figures for the IC50 in [6] and in data set [7] were 31 nM and 7 nM, respectively. This compound had a bioavailability in data set [14] of 95%.

Turning to `c1ccc(-c2cnc(Nc3ccc(CN4CCCC4)cn3)s2)cc1`, the IC50 in data set [2] came out at 8 nM. The Activity with Canis familiaris [21] was determined as 10%.

With `N#Cc1cnc(Nc2cc(CN3CCN(C(=O)CO)CC3)ccn2)s1`, the clearance in data set [11] was found to be 0.88 mL/min/kg. In addition, the figures for the IC50 in [2], in data set [6] and in [7] were 9870 nM, 35 nM and 9 nM, respectively. This compound also had a half-life in data set [12] of 6.6 h. For the same compound, in data set [8], the logP was found to be 1.68. Moreover, in data set [13], the Vd was 0.47 L/kg. Further, the bioavailability in data set [14] came out at 61%. Besides, in the data set listed under Homo sapiens, the fraction unbound is 0.262.
